Assay results taken from ChEMBL document CHEMBL4196014, “Highly convergent synthesis and antiviral activity of (E)-but-2-enyl nucleoside phosphonoamidates” (Eur J Med Chem, 2018).
Activity calls are given as the source filed them. The rule behind the calls is not given here.

Columns and labels:
[1] = test system: Human alphaherpesvirus 1; experiment: Antiviral activity against Human simplex virus 1 KOS infected in HEL cells assessed as reduction in viral cytopathic effect; format: functional, organism-based; conditions: Human alphaherpesvirus 1, KOS
Procedure, shortened: (§1)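 Confluent cell monolayers were infected with 100 CCID50 of virus (1 CCID50 is the dose infecting 50% of cultures) with test compound at varying concentrations (100, 20, … μM). CPE was scored once it was complete in untreated infected controls.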

[2] = test system: Human alphaherpesvirus 1; experiment: Antiviral activity against thymidine kinase deficient acyclovir-resistant Human simplex virus 1 KOS infected in HEL cells assessed as reduction in viral cytopathic effect; format: functional, organism-based; conditions: Human alphaherpesvirus 1, KOS; procedure, shortened: as §1
[3] = test system: HEL; experiment: Cytostatic activity against HEL cells after 3 days by Coulter counting method; format: cell-based; conditions: human, 72 h
Procedure, shortened: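 HEL cells were seeded at 5 × 10^3 cells/well and grown for 24 h, then given medium with graded compound concentrations. After 3 days at 37 °C, cells were counted with a Coulter counter.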

[4] = test system: Vaccinia virus; experiment: Antiviral activity against Vaccinia virus infected in HEL cells assessed as reduction in viral cytopathic effect; format: functional, organism-based; conditions: Orthopoxvirus vaccinia; procedure, shortened: as §1
[5] = Cytotoxicity against HEL cells assessed as alteration of cell morphology by microscopic method; format: cell-based; conditions: human
Procedure, shortened: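 MCC is the lowest compound concentration giving a microscopically visible alteration of cell morphology.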

[6] = test system: Human alphaherpesvirus 2; experiment: Antiviral activity against Human simplex virus 2 G infected in HEL cells assessed as reduction in viral cytopathic effect; format: functional, organism-based; conditions: Human alphaherpesvirus 2, strain G; procedure, shortened: as §1
[7] = test system: Human coronavirus 229E; experiment: Antiviral activity against Human coronavirus 229E infected in HEL cells assessed as reduction in viral cytopathic effect; format: functional, organism-based; procedure, shortened: as §1
[8] = test system: Influenza B virus; experiment: Antiviral activity against Influenza B virus infected in MDCK cells assessed as reduction in viral cytopathic effect; format: functional, organism-based
Procedure, shortened: (§2)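 Nearly confluent MDCK cultures were infected with 100 CCID50 of virus with compound at varying concentrations (100, 20, … μM). CPE was scored when complete in untreated infected controls.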

[9] = test system: Coxsackievirus B4; experiment: Antiviral activity against Coxsackievirus B4 infected in African green monkey Vero cells assessed as reduction in viral cytopathic effect; format: functional, organism-based; procedure, shortened: as §1
[10] = test system: Influenza A virus; experiment: Antiviral activity against Influenza A virus (H1N1) infected in MDCK cells assessed as reduction in viral cytopathic effect; format: functional, organism-based; procedure, shortened: as §2
[11] = test system: Mammalian orthoreovirus 1; experiment: Antiviral activity against Reovirus-1 infected in African green monkey Vero cells assessed as reduction in viral cytopathic effect; format: functional, organism-based; procedure, shortened: as §1
[12] = test system: Human alphaherpesvirus 3; experiment: Antiviral activity against Varicella zoster virus Oka infected in HEL cells assessed as reduction in viral plaque formation; format: functional, organism-based; conditions: Human alphaherpesvirus 3, strain Oka vaccine
Procedure, shortened: (§3)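 Confluent cultures were inoculated with 20 PFU of virus with compound at varying concentrations (100, 20, … μM). Plaques were counted once plaque formation was complete in untreated infected controls.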

[13] = test system: Sindbis virus; experiment: Antiviral activity against Sindbis virus infected in African green monkey Vero cells assessed as reduction in viral cytopathic effect; format: functional, organism-based; procedure, shortened: as §1
[14] = test system: Human alphaherpesvirus 3; experiment: Antiviral activity against thymidine kinase deficient Varicella zoster virus 07/1 infected in HEL cells assessed as reduction in viral plaque formation; format: functional, organism-based; conditions: Human alphaherpesvirus 3, 07/1, HEL; procedure, shortened: as §3
[15] = test system: Coxsackievirus B4; experiment: Antiviral activity against Human coxsackievirus B4 infected in human HeLa cells assessed as reduction in viral cytopathic effect; format: functional, organism-based; procedure, shortened: as §1
[16] = test system: Vesicular stomatitis virus; experiment: Antiviral activity against Vesicular stomatitis virus infected in human HeLa cells assessed as reduction in viral cytopathic effect; format: functional, organism-based; procedure, shortened: as §1
[17] = test system: Human betaherpesvirus 5; experiment: Antiviral activity against Human cytomegalovirus Davis infected in HEL cells assessed as reduction in viral cytopathic effect; format: functional, organism-based; conditions: Human betaherpesvirus 5, Davis; procedure, shortened: as §1
[18] = test system: Human respirovirus 3; experiment: Antiviral activity against Human parainfluenza virus 3 infected in African green monkey Vero cells assessed as reduction in viral cytopathic effect; format: functional, organism-based; procedure, shortened: as §1
[19] = test system: Respiratory syncytial virus; experiment: Antiviral activity against Respiratory syncytial virus infected in human HeLa cells assessed as reduction in viral cytopathic effect; format: functional, organism-based; procedure, shortened: as §1
[20] = test system: Influenza A virus H3N2; experiment: Antiviral activity against Influenza A virus H3N2 infected in MDCK cells assessed as reduction in viral cytopathic effect; format: functional, organism-based; procedure, shortened: as §2
[21] = test system: Human betaherpesvirus 5; experiment: Antiviral activity against Human cytomegalovirus AD169 infected in HEL cells assessed as reduction in viral cytopathic effect; format: functional, organism-based; conditions: Human betaherpesvirus 5, AD169, HEL; procedure, shortened: as §1
[22] = test system: Human immunodeficiency virus 1; experiment: Antiviral activity against Human immunodeficiency virus 1 LAV1 infected in primary human PBM cells after 6 days by reverse transcriptase activity-based assay; format: functional, organism-based
[23] = Selectivity index, ratio of CC50 for HEL cells to EC50 for Varicella zoster virus Oka infected in HEL cells; format: toxicity, cell-based; conditions: human, read-out: Ratio CC50/EC50
Procedure, shortened: (§4)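 SI is CC50 divided by EC50. CC50 comes from the 3-day HEL Coulter-counter growth assay. EC50 comes from the VZV plaque-reduction assay (20 PFU inoculum).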

[24] = Selectivity index, ratio of CC50 for HEL cells to EC50 for thymidine kinase deficient Varicella zoster virus 07/1 infected in HEL cells; format: toxicity, cell-based; conditions: human, read-out: Ratio CC50/EC50; procedure, shortened: as §4

Row | SMILES | EC50 [1] | EC50 [2] | CC50 [3] | EC50 [4] | MCC [5] | EC50 [6] | Activity [8] | Activity [9] | Activity [10] | Activity [11] | EC50 [12] | Activity [13] | EC50 [14] | Activity [15] | Activity [16] | EC50 [17] | Activity [18] | Activity [19] | Activity [20] | EC50 [21] | other results
1 | Nc1ccn(C[C@@H](CO)OCP(=O)(O)O)c(=O)n1 [CIDOFOVIR] | 6.5 µM | 4.6 µM | > 300 µM | 21.3 µM | > 300 µM | 4.1 µM |  |  |  |  |  |  |  |  |  |  |  |  |  |  | 
2 | C[C@H](NP(=O)(C/C=C/Cn1cc(F)c(=O)[nH]c1=O)Oc1ccccc1)C(=O)OCc1ccccc1 (stereo partly drawn) | > 100 µM | 79 µM |  | > 100 µM | ≥ 100 µM | > 100 µM | inactive | inactive | inactive | inactive | > 100 µM | inactive | > 100 µM | inactive | inactive | > 20 µM | inactive | inactive | inactive | > 20 µM | EC50 [7]: 45 µM; Activity [22]: inactive
3 | Nc1nc(O)c2ncn(COC(CO)CO)c2n1 [GANCICLOVIR] |  |  | > 350 µM |  | ≥ 350 µM |  |  |  |  |  |  |  |  |  |  | 4.05 µM |  |  |  | 5.63 µM | 
4 | O=c1[nH]c(=O)n([C@H]2C[C@H](O)[C@@H](CO)O2)cc1/C=C/Br [BRIVUDINE] | 0.081 µM | 420 µM | > 300 µM | 10.8 µM | > 300 µM | 169 µM |  |  |  |  |  |  | ≥ 93.8 µM |  |  |  |  |  |  |  | selectivity ratio [23]: > 21400; selectivity ratio [24]: > 3
5 | Cc1cn(C/C=C/CP(=O)(OCOC(=O)C(C)C)OCOC(=O)C(C)C)c(=O)[nH]c1=O | 4.2 µM | 2.8 µM | 36 µM | > 200 µM | > 200 µM | 6.1 µM | inactive | inactive | inactive | inactive | 1.26 µM | inactive | 0.45 µM | inactive | inactive | 83 µM | inactive | inactive | inactive | 102 µM | selectivity ratio [23]: 29; selectivity ratio [24]: 80; Activity [22]: inactive
6 | CCCCCCCCCCCCCCCOCCCOP(=O)(O)C/C=C/Cn1cc(C)c(=O)[nH]c1=O | > 37 µM | > 37 µM | 76 µM | > 37 µM | 184 µM | > 37 µM | inactive | inactive | inactive | inactive | 19.4 µM | inactive | 20.5 µM | inactive | inactive | 13.5 µM | inactive | inactive | inactive | > 39 µM | Activity [22]: inactive
7 | COC(=O)[C@H](C)NP(=O)(C/C=C/Cn1cc(C)c(=O)[nH]c1=O)Oc1ccccc1 (stereo partly drawn) | 59 µM | 23.5 µM | > 100 µM | > 100 µM | > 100 µM | 31 µM | inactive | inactive | inactive | inactive | 8.13 µM | inactive | 1.82 µM | inactive | inactive | ≥ 70 µM | inactive | inactive | inactive | ≥ 72 µM | selectivity ratio [23]: > 12; EC50 [7]: > 100 µM; selectivity ratio [24]: > 55; Activity [22]: inactive
8 | Cc1cn(C/C=C/C[P@](=O)(N[C@@H](C)C(=O)OCc2ccccc2)Oc2ccccc2)c(=O)[nH]c1=O | 9.6 µM | 3.2 µM | ≥ 83 µM | > 100 µM | > 100 µM | 5.3 µM | inactive | inactive | inactive | inactive | 0.39 µM | inactive | 0.33 µM | inactive | inactive | 44.7 µM | inactive | inactive | inactive | 29.9 µM | selectivity ratio [23]: ≥ 213; EC50 [7]: 24.6 µM; selectivity ratio [24]: ≥ 252; Activity [22]: inactive
9 | C[C@H](NP(=O)(C/C=C/Cn1cc(Cl)c(=O)[nH]c1=O)Oc1ccccc1)C(=O)OCc1ccccc1 (stereo partly drawn) | 43 µM | 24 µM |  | > 100 µM | ≥ 100 µM | 40 µM | inactive | inactive | inactive | inactive | 44.7 µM | inactive | 20 µM | inactive | inactive | > 20 µM | inactive | inactive | inactive | > 20 µM | EC50 [7]: 8.9 µM; Activity [22]: inactive
10 | Cc1cn(C/C=C/C[P@@](=O)(N[C@@H](C)C(=O)OCc2ccccc2)Oc2ccccc2)c(=O)[nH]c1=O | 11.5 µM | 4.1 µM | 55 µM |  | > 100 µM | 2.9 µM | inactive | inactive | inactive | inactive | 0.59 µM | inactive | 0.39 µM | inactive | inactive | 52.5 µM | inactive | inactive | inactive | 34.2 µM | selectivity ratio [23]: 93; EC50 [7]: 60 µM; selectivity ratio [24]: 141; Activity [22]: inactive
11 | Nc1nc2c(ncn2COCCO)c(=O)[nH]1 [ACYCLOVIR] | 1.2 µM | 94 µM | > 440 µM | > 250 µM | > 440 µM | 0.7 µM |  |  |  |  |  |  |  |  |  |  |  |  |  |  | 
12 | CCCCCCCCCCCCCCCOCCCOP(=O)(C/C=C/Cn1cc(C)c(=O)[nH]c1=O)OCOC(=O)OC(C)C (stereo not drawn) | > 152 µM | > 152 µM | 14.7 µM |  | 30 µM | > 152 µM | inactive | inactive | inactive | inactive | > 6 µM | inactive | > 6 µM | inactive | inactive | > 6 µM | inactive | inactive | inactive | > 6 µM | Activity [22]: inactive
13 | Cc1cn(C/C=C/CP(=O)(OCOC(=O)C(C)(C)C)OCOC(=O)C(C)(C)C)c(=O)[nH]c1=O |  |  | 36.4 µM | 30.7 µM | ≥ 100 µM | 6.5 µM | inactive | inactive | inactive | inactive | 1.91 µM | inactive | 0.43 µM | inactive | inactive | > 41 µM | inactive | inactive | inactive | > 41 µM | selectivity ratio [23]: 19; selectivity ratio [24]: 85; Activity [22]: inactive
